Laboratory results taken from ChEMBL document CHEMBL1121366, “Synthesis and immunological activity of 5,6,6a,8,9,11a-hexahydronaphth[1',2':4,5]imidazo[2,1-b]thiazoles and 5,6,6a,9,10,11a-hexahydroanaphth[2',1':4,5]imidazo[2,1-b]thiazoles” (J Med Chem, 1980).

What was measured:
Mus musculus [1] = test: Effect on humoral immune response in mice against sheep red blood cells by the plaque-forming cell (PFC/10e 6 spleen cells) method in experiment 1 at dose 12 mg/kg; type: functional
Outline: (§1)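 Male CDF1 (Balb/c × DBA/2Cr) mice, 8-10 weeks old, groups of four, were immunized iv with 1 × 10^8 SRBC in PBS. After 24 h they received a single sc inguinal dose in saline, or as a suspension in saline with 1% Me2SO. Spleens were taken 4 days later and hemolytic plaque-forming cells counted by Cunningham's method. Values are the mean of four mice ± SE, with a paired Student's t test against the control.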

Mus musculus [2] = test: Effect on humoral immune response in mice against sheep red blood cells by the plaque-forming cell (PFC/10e 6 spleen cells) method in experiment 1 at dose 3 mg/kg; type: functional; outline: as §1
Mus musculus [3] = test: Tested for increase in foot-pad thickness (mm) by its effect on cellular immune response in mice against sheep red blood cells by DHR method in experiment 10 at dose 3 mg/kg; type: functional
Outline: (§2)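 Male ICR mice, 8-10 weeks old, groups of four, were sensitized with 1 × 10^8 SRBC in PBS into one hind footpad and dosed sc in the inguinal region, in saline or in saline with 1% Me2SO. Four days later the other footpad was challenged with 1 × 10^8 SRBC. Foot thickness was gauged just before and 24 h after challenge, and the increase was reported as mean of four ± SE.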

Mus musculus [4] = test: Tested for increase in foot-pad thickness (mm) by its effect on cellular immune response in mice against sheep red blood cells by the DHR method in experiment 10 at dose 3 mg/kg; type: functional; outline: as §2
Mus musculus [5] = test: (§3) Acute lethal dose was determined in mice upon intravenous administration; type: ADME, organism-based; conditions: in vivo
Outline: (§4)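 Male mice, 8–10 weeks old, CDF1 (Balb/c × DBA/2Cr). Groups of six dosed once, either iv or sc. Three to five dose levels were chosen from 400, 300, 150, 80, 40, 20 and 10 mg/kg. LD50 was calculated by the Litchfield–Wilcoxon method. Vehicle was saline or saline with 1% Me2SO, depending on compound.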

Mus musculus [6] = test: (§5) Acute lethal dose was determined in mice upon subcutaneous administration; type: ADME, organism-based; conditions: in vivo, sc; outline: as §4
Mus musculus [7] = test: Tested increase in foot-pad thickness (mm) by its effect on cellular immune response in mice against sheep red blood cells by the DHR method in experiment 16 at dose 3 mg/kg; type: functional
Outline: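 Male ICR mice, 8–10 weeks old, groups of four. Sensitized with SRBC (1 × 10^8) in PBS injected into one hind footpad; compound given sc in the inguinal region in saline or in saline with 1% Me2SO. Four days later the other hind footpad was challenged with SRBC (1 × 10^8). Dial gauge read just before and 24 h after challenge. Value is the mean increase ± SE.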

Mus musculus [8] = test: Effect on humoral immune response in mice against sheep red blood cells by the plaque-forming cell (PFC/10e6 spleen cells) method in experiment 3 at dose 12 mg/kg; type: functional
Outline: (§6)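 Male ICR mice, 8-10 weeks old, groups of four, were immunized iv with 1 × 10^8 SRBC in PBS. After 24 h they received a single sc inguinal dose in saline, or as a suspension in saline with 1% Me2SO. Splenic hemolytic plaque-forming cells were counted 4 days later by Cunningham's method. Values are the mean of four ± SE, with a paired t test against the control.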

Mus musculus [9] = test: Effect on humoral immune response in mice against sheep red blood cells by the plaque-forming cell (PFC/10e6 spleen cells) method in experiment 3 at dose 3 mg/kg; type: functional; outline: as §6
Mus musculus [10] = test: Effect on humoral immune response in mice against sheep red blood cells by the plaque-forming cell (PFC/10e6 spleen cells) method in experiment 4 at dose 12 mg/kg; type: functional; outline: as §1
Mus musculus [11] = test: Effect on humoral immune response in mice against sheep red blood cells by the plaque-forming cell (PFC/10e6 spleen cells) method in experiment 4 at dose 3 mg/kg; type: functional; outline: as §1
Mus musculus [12] = test: Effect on humoral immune response in mice against sheep red blood cells by the plaque-forming cell (PFC/10e6 spleen cells) method in experiment 5 at dose 12 mg/kg; type: functional; outline: as §1
Mus musculus [13] = test: Effect on humoral immune response in mice against sheep red blood cells by the plaque-forming cell (PFC/10e6 spleen cells) method in experiment 5 at dose 3 mg/kg; type: functional; outline: as §1
Mus musculus [14] = test: Effect on humoral immune response in mice against sheep red blood cells by the plaque-forming cell (PFC/10e6 spleen cells) method in experiment 6 at dose 12 mg/kg; type: functional; outline: as §1
Mus musculus [15] = test: Effect on humoral immune response in mice against sheep red blood cells by the plaque-forming cell (PFC/10e6 spleen cells) method in experiment 6 at dose 3 mg/kg; type: functional; outline: as §1
Mus musculus [16] = test: Effect on humoral immune response in mice against sheep red blood cells by the plaque-forming cell (PFC/10e6 spleen cells) method in experiment 7 at dose 12 mg/kg; type: functional
Outline: (§7)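 Male mice, 8–10 weeks old, CDF1 (Balb/c × DBA/2Cr) in experiment 7. Groups of four were immunized iv with 1 × 10^8 SRBC in PBS. After 24 h, compound was given sc in the inguinal region in saline or saline/1% Me2SO. Four days later, splenic hemolytic plaque-forming cells were counted by the Cunningham method and expressed per 10^6 spleen cells. Values are the mean of four mice ± SE.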

Mus musculus [17] = test: Effect on humoral immune response in mice against sheep red blood cells by the plaque-forming cell (PFC/10e6 spleen cells) method in experiment 7 at dose 3 mg/kg; type: functional; outline: as §7
Mus musculus [18] = test: Effect on humoral immune response in mice against sheep red blood cells by the plaque-forming cell (PFC/10e6 spleen cells) method in experiment 8 at dose 12 mg/kg; type: functional; outline: as §1
Mus musculus [19] = test: Effect on humoral immune response in mice against sheep red blood cells by the plaque-forming cell (PFC/10e6 spleen cells) method in experiment 8 at dose 3 mg/kg; type: functional; outline: as §1
[20] = as §3; type: ADME, organism-based; conditions: mouse, in vivo; outline: as §4
[21] = as §5; type: ADME, organism-based; conditions: mouse, in vivo, sc; outline: as §4
Mus musculus [22] = test: Tested for increase in foot-pad thickness (mm) by its effect on cellular immune response in mice against sheep red blood cells by the DHR method in experiment 17 at dose 3 mg/kg; type: functional; outline: as §2
Mus musculus [23] = test: Effect on humoral immune response in mice against sheep red blood cells by the plaque-forming cell (PFC/10e 6 spleen cells) method in experiment 9 at dose 12 mg/kg; type: functional; outline: as §1
Mus musculus [24] = test: Effect on humoral immune response in mice against sheep red blood cells by the plaque-forming cell (PFC/10e 6 spleen cells) method in experiment 9 at dose 3 mg/kg; type: functional; outline: as §1
Mus musculus [25] = test: Tested for increase in foot-pad thickness (mm) by its effect on cellular immune response in mice against sheep red blood cells by DHR method in experiment 17 at dose 12 mg/kg; type: functional; outline: as §2
Mus musculus [26] = test: Tested for increase in foot-pad thickness (mm) by its effect on cellular immune response in mice against sheep red blood cells by the DHR method in experiment 12 at dose 3 mg/kg; type: functional
Outline: (§8)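 Delayed-type hypersensitivity was run in male CDF1 (Balb/c × DBA/2Cr) mice, 8-10 weeks old, groups of four. Mice were sensitized with 1 × 10^8 SRBC in PBS into one hind footpad, with sc inguinal dosing in saline or in 1% Me2SO-saline. Four days later the opposite footpad was challenged with 1 × 10^8 SRBC. The read-out was the gauge-measured increase in thickness from just before to 24 h after challenge, as mean ± SE (n = 4).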

Mus musculus [27] = test: Tested for increase in foot-pad thickness (mm) by its effect on cellular immune response in mice against sheep red blood cells by DHR method in experiment 12 at dose 12 mg/kg; type: functional; outline: as §8
Mus musculus [28] = test: Tested for increase in foot-pad thickness (mm) by its effect on cellular immune response in mice against sheep red blood cells by the DHR method in experiment 14 at dose 3 mg/kg; type: functional; outline: as §8
Mus musculus [29] = test: Tested for increase in foot-pad thickness (mm) by its effect on cellular immune response in mice against sheep red blood cells by DHR method in experiment 14 at dose 12 mg/kg; type: functional; outline: as §8
Mus musculus [30] = test: Tested for increase in foot-pad thickness (mm) by its effect on cellular immune response in mice against sheep red blood cells by DHR method in experiment 10 at dose 12 mg/kg; type: functional; outline: as §2
Mus musculus [31] = test: Effect on humoral immune response in mice against sheep red blood cells by the plaque-forming cell (PFC/10e 6 spleen cells) method in experiment 2 at dose 12 mg/kg; type: functional; outline: as §6
Mus musculus [32] = test: Effect on humoral immune response in mice against sheep red blood cells by the plaque-forming cell (PFC/10e 6 spleen cells) method in experiment 2 at dose 3 mg/kg; type: functional; outline: as §6
Mus musculus [33] = test: Tested for increase in foot-pad thickness (mm) by its effect on cellular immune response in mice against sheep red blood cells by DHR method in experiment 11 at dose 12 mg/kg; type: functional; outline: as §2
Mus musculus [34] = test: Tested for increase in foot-pad thickness (mm) by its effect on cellular immune response in mice against sheep red blood cells by the DHR method in experiment 11 at dose 3 mg/kg; type: functional; outline: as §2

c1ccc2c(c1)CCC1C2N=C2SCCN21 (stereo in doubt)
PFC (Mus musculus [1]): 860
PFC (Mus musculus [2]): 1220
Increase in footpad thickness (Mus musculus [3]): 0.44 mm
Increase in footpad thickness (Mus musculus [4]): 0.42 mm
LD50 (Mus musculus [5]): 27 mg/kg
LD50 (Mus musculus [6]): 116 mg/kg

c1ccc([C@H]2CN3CCSC3=N2)cc1 [LEVAMISOLE]
Increase in footpad thickness (Mus musculus [7]): 0.34 mm
PFC (Mus musculus [8]): 1870
PFC (Mus musculus [9]): 2820
PFC (Mus musculus [10]): 1800
PFC (Mus musculus [11]): 1380
PFC (Mus musculus [12]): 1670
PFC (Mus musculus [13]): 1330
PFC (Mus musculus [14]): 1330
PFC (Mus musculus [15]): 1850
PFC (Mus musculus [16]): 970
PFC (Mus musculus [17]): 1390
PFC (Mus musculus [18]): 1200
PFC (Mus musculus [19]): 570
LD50 [20]: 15 mg/kg
LD50 [21]: 136 mg/kg

CC1=C(c2ccccc2)N2C(=NC3c4ccccc4CCC32)S1 (stereo not given)
Increase in footpad thickness (Mus musculus [22]): 0.2 mm
PFC (Mus musculus [23]): 470
PFC (Mus musculus [24]): 740
Increase in footpad thickness (Mus musculus [25]): 0.32 mm

Fc1ccc2c(c1)CCC1C2N=C2SCCN21 (trans isomer)
Increase in footpad thickness (Mus musculus [26]): 0.44 mm
Increase in footpad thickness (Mus musculus [27]): 0.44 mm
PFC (Mus musculus [8]): 1620
PFC (Mus musculus [9]): 1970

C[C@@H]1SC2=NC3c4ccccc4CCC3N2[C@@]1(O)c1ccccc1 (stereo not given in full)
Increase in footpad thickness (Mus musculus [22]): 0.28 mm
Increase in footpad thickness (Mus musculus [25]): 0.52 mm
PFC (Mus musculus [18]): 1120
PFC (Mus musculus [19]): 550
LD50 [20]: 170 mg/kg

Clc1ccc2c(c1)CCC1N=C3SCCN3C21 (trans isomer)
Increase in footpad thickness (Mus musculus [28]): 0.39 mm
Increase in footpad thickness (Mus musculus [29]): 0.36 mm
PFC (Mus musculus [12]): 820
PFC (Mus musculus [13]): 1060

c1ccc2c(c1)CCC1C2N=C2SCCN21 (trans isomer)
PFC (Mus musculus [1]): 1500
PFC (Mus musculus [2]): 1100
Increase in footpad thickness (Mus musculus [30]): 0.42 mm
Increase in footpad thickness (Mus musculus [4]): 0.57 mm
LD50 (Mus musculus [5]): 67 mg/kg
LD50 (Mus musculus [6]): 320 mg/kg

c1ccc2c(c1)CCC1N=C3SCCN3C21 (stereo in doubt)
PFC (Mus musculus [31]): 1610
PFC (Mus musculus [32]): 1800
Increase in footpad thickness (Mus musculus [33]): 0.38 mm
Increase in footpad thickness (Mus musculus [34]): 0.37 mm
LD50 [20]: 20 mg/kg
LD50 (Mus musculus [6]): 68 mg/kg
